Converted amounts (≈) assume the structure as drawn. The source made the active and inactive calls. The rule behind the calls is not given here.
Key:
Mus musculus [1] = assay: Antiinflammatory activity against nontypeable beta-lactamase-negative ampicillin-resistant Haemophilus influenzae 4437 infected in mouse ddY assessed as decrease in MIP-2 level in bronchoalveolar lavage fluid at 100 mg/kg, po bid for 3 days relative to control; type: functional, organism-based; parameters: dose 100 mg/kg; conditions: Lung
Outline: (§1)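 Intubated ddY mice challenged intratracheally, then dosed orally twice daily from 24 h for 3 days and killed 12 h after the last dose. BAL done with 3 × 1.0 ml saline, pooled per animal. MIP-2 and IL-1β in BAL fluid measured by mouse ELISA kits. Four experiments.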

Haemophilus influenzae [2] = assay: Antibacterial activity against nontypeable beta-lactamase-negative ampicillin-resistant Haemophilus influenzae 4437 infected in mouse ddY assessed as decrease in viable bacterial count at 100 mg/kg, po bid for 3 days; type: functional
Outline: (§2)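 Male ddY SPF mice, 6 weeks old, with a tube placed into the main bronchus 7 days before intratracheal challenge under pentobarbital. Drug given in DMSO orally twice daily from 24 h post-infection for 3 days. Mice killed 12 h after the last dose. Lungs homogenized in 1.0 ml PBS, serially diluted and plated on chocolate agar overnight at 37°C, 5% CO2. Four experiments.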

Haemophilus influenzae [3] = assay: Antibacterial activity against nontypeable beta-lactamase-negative ampicillin-resistant Haemophilus influenzae 4437; type: functional
Outline: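 MIC by CLSI broth dilution in Haemophilus Test Medium, inoculum 10^5 CFU/ml, tested in duplicate. β-lactamase production checked by nitrocefin test.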

Mus musculus [4] = assay: Antiinflammatory activity against nontypeable beta-lactamase-negative ampicillin-resistant Haemophilus influenzae infected in mouse ddY assessed as inflammatory changes in lung at 40 mg/kg, po bid for 3 days relative to control; type: functional, organism-based; parameters: dose 40 mg/kg
Outline: (§3)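 Intubated ddY mice challenged intratracheally, then dosed orally twice daily for 3 days. Lungs fixed in 10% buffered formalin, stained with hematoxylin and eosin, and examined at ×200 for inflammatory cell infiltration of alveoli and bronchioles.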

Haemophilus influenzae [5] = assay: Antibacterial activity against macrolide-resistant Haemophilus influenzae 4437 infected in NCI-H292 cells assessed as decrease in viable bacterial count at 64 ug/ml by 3-h invasion assay; type: functional, organism-based
Outline: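 NCI-H292 cells in RPMI 1640 with 10% FBS, seeded at 5 × 10^5/well, then held in 0.5% FBS for 24 h at confluence. Infected with 10 µl of about 6 × 10^6 CFU/ml bacteria for 3 h at 37°C, 5% CO2. Washed, then gentamicin 200 µg/ml with drug for 2 h. Lysed in 1% Triton X-100; intracellular CFU counted on chocolate agar. Three experiments.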

Mus musculus [6] = assay: Antiinflammatory activity against nontypeable beta-lactamase-negative ampicillin-resistant Haemophilus influenzae infected in mouse ddY assessed as inflammatory changes in lung at 100 mg/kg, po bid for 3 days relative to control; type: functional, organism-based; parameters: dose 100 mg/kg; outline: as §3
Mus musculus [7] = assay: Antiinflammatory activity against nontypeable beta-lactamase-negative ampicillin-resistant Haemophilus influenzae 4437 infected in mouse ddY assessed as decrease in MIP-2 level in bronchoalveolar lavage fluid at 40 mg/kg, po bid for 3 days relative to control; type: functional, organism-based; parameters: dose 40 mg/kg; conditions: Lung; outline: as §1
Mus musculus [8] = assay: Antiinflammatory activity against nontypeable beta-lactamase-negative ampicillin-resistant Haemophilus influenzae 4437 infected in mouse ddY assessed as decrease in total cell count in bronchoalveolar lavage fluid at 40 mg/kg, po bid for 3 days; type: functional, organism-based; parameters: dose 40 mg/kg; conditions: Lung
Outline: (§4)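 Intubated ddY mice challenged intratracheally, then dosed orally twice daily from 24 h for 3 days and lavaged 12 h after the last dose (3 × 1.0 ml saline, pooled). Total cells counted with Turk stain. Differentials counted on 100 cytocentrifuged cells stained with Diff-Quick. Four experiments.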

Haemophilus influenzae [9] = assay: Antibacterial activity against nontypeable beta-lactamase-negative ampicillin-resistant Haemophilus influenzae 4437 infected in mouse ddY assessed as decrease in viable bacterial count at 40 mg/kg, po bid for 3 days; type: functional; outline: as §2
Mus musculus [10] = assay: Antiinflammatory activity against nontypeable beta-lactamase-negative ampicillin-resistant Haemophilus influenzae 4437 infected in mouse ddY assessed as decrease in IL1-beta level in bronchoalveolar lavage fluid at 100 mg/kg, po bid for 3 days relative to control; type: functional, organism-based; parameters: dose 100 mg/kg; conditions: Lung; outline: as §1
Mus musculus [11] = assay: Antiinflammatory activity against nontypeable beta-lactamase-negative ampicillin-resistant Haemophilus influenzae 4437 infected in mouse ddY assessed as decrease in IL1-beta level in bronchoalveolar lavage fluid at 40 mg/kg, po bid for 3 days relative to control; type: functional, organism-based; parameters: dose 40 mg/kg; conditions: Lung; outline: as §1
Mus musculus [12] = assay: Antiinflammatory activity against nontypeable beta-lactamase-negative ampicillin-resistant Haemophilus influenzae 4437 infected in mouse ddY assessed as decrease in neutrophil count in bronchoalveolar lavage fluid at 100 mg/kg, po bid for 3 days relative to control; type: functional, organism-based; parameters: dose 100 mg/kg; conditions: Lung; outline: as §4
Mus musculus [13] = assay: Antiinflammatory activity against nontypeable beta-lactamase-negative ampicillin-resistant Haemophilus influenzae 4437 infected in mouse ddY assessed as decrease in total cell count in bronchoalveolar lavage fluid at 100 mg/kg, po bid for 3 days; type: functional, organism-based; parameters: dose 100 mg/kg; conditions: Lung; outline: as §4
Mus musculus [14] = assay: Antiinflammatory activity against nontypeable beta-lactamase-negative ampicillin-resistant Haemophilus influenzae 4437 infected in mouse ddY assessed as decrease in neutrophil count in bronchoalveolar lavage fluid at 40 mg/kg, po bid for 3 days; type: functional, organism-based; parameters: dose 40 mg/kg; conditions: Lung; outline: as §4

SMILES | Activity (Mus musculus [1]) | log10CFU/ml (Haemophilus influenzae [2]) | MIC (Haemophilus influenzae [3]) | Activity (Mus musculus [4]) | Activity (Haemophilus influenzae [5]) | Activity (Mus musculus [6]) | Activity (Mus musculus [7]) | Activity (Mus musculus [8]) | log10CFU/ml (Haemophilus influenzae [9]) | Activity (Mus musculus [10]) | Activity (Mus musculus [11]) | Activity (Mus musculus [12]) | Activity (Mus musculus [13]) | Activity (Mus musculus [14])
CC[C@H]1OC(=O)[C@H](C)[C@@H](O[C@H]2C[C@@](C)(OC)[C@@H](O)[C@H](C)O2)[C@H](C)[C@@H](O[C@@H]2O[C@H](C)C[C@H](N(C)C)[C@H]2O)[C@](C)(OC)C[C@@H](C)C(=O)[C@H](C)[C@@H](O)[C@]1(C)O [CLARITHROMYCIN] | Active | 4.6 | 64 µg/mL (≈ 85.6 µM) | Active | Active | Active | Active | Active | 5.8 | Active | Active | Active | Active | Active
CC1(C)S[C@@H]2[C@H](NC(=O)[C@H](N)c3ccccc3)C(=O)N2[C@H]1C(=O)O [AMPICILLIN] |  |  | 16 µg/mL (≈ 45.8 µM) |  |  |  |  |  |  |  |  |  |  | 
